Most compounds without a hit are left out; they make up all but 2.6% or so of the library.
T cell HTS = T cell immune modulators affecting CD8 T cell-vesicle binding; 2C CD8+ T cell-vesicle binding, flow cytometry; stronger effect = lower value; response (vesicle binding), % at 7 µM; actives 0.068% (n = 330,000); AID 2052;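 active means response, share of CD8 T cells binding vesicles, and their 90th percentile fluorescence all below set limits, cut at about 80% in these data, passing the limit was not always enough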;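 further: values below 100% mean blocked vesicle binding to the CD8+ T cells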
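Material: 2C TCR transgenic mouse naive CD8+ T cells, MACS-purified. Also added: QL9-charged Drosophila Ld/ICAM-1/B7-1 vesicles. Timing: binding 1.5 h at 37 °C. Measured by: high-throughput flow cytometry with anti-B7-1 and anti-CD8 staining. Read-out: percent CD8+ FL2 mean versus row control. Controls: Unloaded micro-vesicles (low), QL9 vesicles with 0.7% DMSO (high).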
EP2 antag = inhibitors of human EP2 prostaglandin E2 receptor. inhibition, % at 25 µM. C6 glioma cells expressing human EP2, cAMP TR-FRET; cells stimulated with saturating PGE2. AID 1422. actives 0.52% (n = 260,000);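 active means percent inhibition above 40 after rounding to a whole number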;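 further: rat C6 glioma host cells with rolipram phosphodiesterase inhibitor present; the protocol text gives 20 µM as final concentration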
Target sequence (P43116 whole entry, looked up): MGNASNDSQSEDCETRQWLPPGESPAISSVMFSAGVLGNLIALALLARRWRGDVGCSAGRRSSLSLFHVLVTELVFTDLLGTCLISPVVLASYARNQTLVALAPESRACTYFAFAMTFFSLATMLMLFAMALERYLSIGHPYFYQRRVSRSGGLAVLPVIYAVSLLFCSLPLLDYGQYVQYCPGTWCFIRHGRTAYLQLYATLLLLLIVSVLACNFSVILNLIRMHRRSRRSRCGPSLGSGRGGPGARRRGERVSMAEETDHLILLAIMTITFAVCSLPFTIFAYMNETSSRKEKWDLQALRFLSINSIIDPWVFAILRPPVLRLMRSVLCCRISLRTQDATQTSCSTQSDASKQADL
Exocytosis inh = lytic granule exocytosis inhibition. TALL-104 LAMP-1 surface exposure, flow cytometry; cells stimulated with thapsigargin and PMA. inhibition, % at 10 µM. actives 0.66% (n = 360,000);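 active means inhibition above about 55%, limit read from the data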
MC4R ag barr = human MC4R agonism via beta-arrestin; activation, % at 8.9 µM; U2OS MC4R beta-arrestin complementation, luminescence; percent of melanotan II response, DMSO zero; actives 0.98% (n = 360,000); P32245;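 active means activation above a per-plate cutoff, the mean activation of sample wells on that plate plus 3 SD, cut at about 8% in these data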
EP2 mod = modulates human prostaglandin E2 receptor EP2 signaling; EP2-expressing cells, cAMP HTRF FRET, PGE2 co-stimulation; induction, % at 25 µM; actives 0.83% (n = 260,000);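 active means compounds whose cAMP rise, as percent of the full-agonist control response, exceeds 60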;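 further: rat C6 glioma line stably carrying human EP2 under a CMV promoter; the protocol text gives 20 µM as final concentration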
MC4R antagonist = blocks human MC4R cAMP signaling; MC4R-expressing cells, MTII-stimulated cAMP, LANCE TR-FRET; actives 0.48% (n = 360,000); inhibition, % at 6.5 µM;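 active means inhibition above its plate's cutoff, the mean of tested wells on that plate plus 3 SD, cut at about 29% in these data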
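material = U2OS cells stably expressing human melanocortin 4 receptor (MC4R) | also added = Melanotan II challenge | dosing = single nominal compound dose of 6.5 µM | detection = TR-FRET with Eu-cAMP and labeled anti-cAMP, 671 nm | replication = singlicate | timing = compound 30 min, challenge 1 h, detection 1 h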
Large screens that a line does not name were inactive; ! = a repeat was not active.

COc1ccc(-c2nc3cnccn3c2NCc2cccs2)cc1CO	none (no result: T cell HTS, EP2 antag, Exocytosis inh, MC4R ag barr, MC4R antagonist)
CCCCCCCCCCOC(=O)Cn1c(COc2ccc(Cl)cc2)[n+](C)c2ccccc21	MC4R ag barr 17 (no result: EP2 antag, EP2 mod)
Cc1ccc2c(C)cc(SCc3cc(=O)[nH]c4ccccc34)nc2c1C	none (no result: T cell HTS, Exocytosis inh, MC4R ag barr, MC4R antagonist)
CCOC(=O)c1cccc(NC(=O)CSc2nnc3c(C)cc4cc5c(cc4n23)OCO5)c1	EP2 antag 48 (no result: T cell HTS, Exocytosis inh, MC4R ag barr, MC4R antagonist)
CC(=O)Oc1cccc(N2C(=O)c3ccc(C(=O)Nc4c[nH]c(=O)[nH]c4=O)cc3C2=O)c1	MC4R antagonist 41.6
CN(c1ccc(F)cc1)S(=O)(=O)c1ccc(Cl)c(C(=O)NCC2(N3CCOCC3)CCCCC2)c1	none (no result: T cell HTS, EP2 antag, EP2 mod)
COc1ccc(-n2c(COc3cccc(C)c3)nnc2SC(C)C(=O)O)cc1 (configuration not stated)	none (no result: T cell HTS, Exocytosis inh, MC4R ag barr, MC4R antagonist)
CSc1ccc(CN(C)CC(=O)NC(=O)NCCC2=CCCCC2)cc1	none (no result: EP2 antag, EP2 mod)
CCOc1ccc2cc(C#N)c(SCC(=O)Nc3nnc(CC)s3)nc2c1	EP2 mod 73.1 (no result: T cell HTS, Exocytosis inh, MC4R ag barr, MC4R antagonist)
Nn1c(=S)[nH]nc(Cc2ccc(O)cc2)c1=O	none
CC1=C(C#N)C(=O)N(C)C(C)(C)C1	none
CCCN(Cc1ccccc1)C(=S)Nc1ccc(SC(F)F)cc1	Exocytosis inh 90 (no result: T cell HTS)
O=Nc1c(O)n(Cc2ccccc2)c2ccccc12	none
COc1ccccc1C(=O)Nc1ccccc1N1CCCCC1	Exocytosis inh 67.1 (no result: EP2 antag, EP2 mod)
CC1CN(C(=S)Nc2ccc(SC(F)F)cc2)CC(C)O1 (configuration not stated)	none (no result: EP2 antag, EP2 mod)
CCOC(=O)CCN(Cc1cccs1)S(=O)(=O)c1ccc(Cl)cc1	EP2 mod 61
CCCCCCCCCCOC(=O)Cn1c(COc2ccccc2C)[n+](C)c2ccccc21	Exocytosis inh 80, MC4R ag barr 49 (no result: EP2 antag, EP2 mod)
CC(C)(C)C1CCc2onc(C(=O)Nc3ccc(F)cc3F)c2C1 (configuration not stated)	MC4R ag barr 8.3
O=S(=O)(c1ccc(Cl)cc1)N1CCC(O)(c2cccnc2)CC1	T cell HTS 0.0
Cn1c(Cn2c(=O)sc3ccccc32)nnc1SCC(=O)NC1CCCCC1	T cell HTS 68
OCCSc1nc(-c2ccccc2)nc2ccc(F)cc12	EP2 mod 70.3!
Cc1cccc(N2CCN(c3nc4ccccc4n4cnnc34)CC2)c1C	EP2 mod 62.6
N#C/C(=C\c1ccc(Cl)cc1)c1nc2ccccc2o1	MC4R ag barr 8.9
CCOC(=O)c1ccc(N2C(=O)C=CC2=O)cc1	EP2 antag 110.8, Exocytosis inh 104.8
CC(C)(C)c1cc(C(=O)NNS(=O)(=O)c2ccccc2)n[nH]1	none
C/C=C/Cn1c(SCc2ccccc2)nc2c1c(=O)[nH]c(=O)n2C	EP2 mod 66!
Cc1ccc2c(c1)NC(=O)C(CC(=O)O)O2 (configuration not stated)	none
COc1ccc(OCCSc2nnc(CCNC(=O)c3ccc(Cl)c(Cl)c3)n2C)cc1	none
CCOC(=O)c1c(NC(=O)c2cccc(N3C(=O)CCC3=O)c2)sc2c1CCN(CC)C2	none (no result: EP2 antag, EP2 mod)
O=C(COc1cccc(Cl)c1)N/N=C\c1cc2ccccc2nc1Cl	MC4R ag barr 9.0
COc1ccc(S(=O)(=O)NCC2CCC(C(=O)NCCC(C)C)CC2)cc1 (configuration not stated)	none
COC(=O)c1ccc(NCc2cc(O)ccc2O)cc1O	none (no result: T cell HTS, EP2 antag, EP2 mod)
CCC(C)Nc1c([N+](=O)[O-])cc(C)cc1[N+](=O)[O-] (configuration not stated)	none (no result: EP2 antag)
CCOc1ccc(OCCC(=O)OCC(=O)NCCc2ccc(S(N)(=O)=O)cc2)cc1	none (no result: EP2 antag, EP2 mod)
CCC(C)NCC(O)(c1ccc(Cl)cc1)c1ccc(Cl)cc1 (configuration not stated)	none
CC(C)(C)c1ccc(CN2N=Nc3ccccc3S2(=O)=O)cc1	Exocytosis inh 97
CC(=O)c1cc(C#N)c(SCCC(C)C)nc1C	EP2 mod 61.5
